# The list is not random: actives were taken first. Their share in the collection is about 4.5%.
# PHOSPHO1 block: blocks human PHOSPHO1 phosphatase activity. Q8TCT1. recombinant PHOSPHO1, absorbance phosphatase assay. inhibition, % at 13.3 µM. hit rate 1.1% among 290,000; in the data active means inhibition above about 60%
# RGS4 block: human RGS4 inhibition. P49798. HEK293 M3R/RGS4 inducible, Fluo-4 calcium flux; hits give high values; triggered by carbachol at its EC20. B-score at 10 µM. hit rate 0.45% among 310,000. AID 463165;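 active means B-score, a plate-corrected calcium signal, over three deviations above library mean, with baseline fluorescence within five deviations of library mean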;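 further: RGS4 expression induced by doxycycline in cells with stable M3 receptor; B-score is computed from the integrated fluorescence ratio over baseline after carbachol; higher B-score means a larger calcium signal and so more RGS4 inhibition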
# Target sequence (P49798 whole entry, looked up): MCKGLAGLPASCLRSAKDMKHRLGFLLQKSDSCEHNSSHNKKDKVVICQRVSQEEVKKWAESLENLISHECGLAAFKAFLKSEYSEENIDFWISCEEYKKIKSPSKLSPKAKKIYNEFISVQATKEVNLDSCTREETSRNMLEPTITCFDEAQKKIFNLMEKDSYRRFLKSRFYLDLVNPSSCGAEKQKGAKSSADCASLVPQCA
# MrgX1 antagonist: blocks BAM8-22 activation of human MrgX1 receptor; B-score at 10 µM; hit rate 1.3% among 310,000; MRGX1-HEK293 calcium flux, Fluo-4, BAM8-22 antagonism; hits give low values; Q96LB2;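 active means calcium-response B-score plate-corrected more than 3 library SD below zero, starting fluorescence within 5 deviations, no agonist response on first addition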;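 further: peak minus trough fluorescence over baseline after final BAM8-22 challenge near maximal dose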
# Target sequence (Q96LB2 whole entry, looked up): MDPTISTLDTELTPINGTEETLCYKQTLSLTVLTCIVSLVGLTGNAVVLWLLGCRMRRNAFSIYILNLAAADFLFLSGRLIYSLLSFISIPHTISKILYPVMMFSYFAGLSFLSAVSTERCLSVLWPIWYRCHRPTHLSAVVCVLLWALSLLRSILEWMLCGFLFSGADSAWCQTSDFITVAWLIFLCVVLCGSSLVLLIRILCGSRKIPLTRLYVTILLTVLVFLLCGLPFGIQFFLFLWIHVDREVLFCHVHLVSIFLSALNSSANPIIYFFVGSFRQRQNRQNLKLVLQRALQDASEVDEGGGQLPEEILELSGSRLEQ
# MrgX1 PAM: allosterically activates human MrgX1 receptor signaling | Q96LB2 | AID 588675 | hit rate 0.63% among 310,000 | B-score at 10 µM | MrgX1-HEK293, Fluo-4 calcium flux, FDSS; hits give high values;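 active means plate-corrected calcium response at least 3 library SD above typical, normal starting fluorescence, not activating the receptor alone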;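 further: compound read alongside a low EC10 to EC30 dose of BAM8-22 agonist; peak minus trough fluorescence over baseline measured at the second addition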
# RGS4 act: potentiators or activators of RGS4; HEK293 M3R/inducible RGS4, carbachol calcium flux Fluo4; hits give low values; B-score at 10 µM; hit rate 0.92% among 310,000; AID 463111;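 active means B-score of the integrated calcium signal more than 4 SD below the library mean, with starting fluorescence not abnormally high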;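 further: negative B-score means reduced calcium response which marks RGS4 activation or potentiation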
#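 Assay system: HEK293 FlpIn-TREx cells, stable M3R, doxycycline-inducible RGS4 / Probe or stimulus: carbachol, ECmax concentration / Times: overnight RGS4 induction, 30 min dye load 37 °C, 20 min compound RT / Signal: kinetic calcium fluorescence imaging with Fluo4-AM dye, 2 µM / Measure: Agonist-evoked peak-minus-minimum fluorescence over baseline, integrated ratio, B score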
# MrgX1 ag: human MrgX1 receptor agonism, primary screen; Q96LB2; hit rate 0.44% among 310,000; B-score at 10 µM; MrgX1-HEK293 cells, Fluo-4 calcium fluorescence, agonist mode; hits give high values;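 active means calcium response B-score plate-corrected fluorescence ratio at least 3 library SD, with starting fluorescence B-score inside 5 SD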
#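 Test system: HEK293 cells stably expressing human MrgX1 receptor; Input: fifteen thousand cells per well; Dosing: compound delivered in addition one of three; Schedule: overnight seeding, then 1 h dark dye loading; Technique: Fluo-4 NW calcium fluorescence; Measure: B-scored fluorescence response ratio; Controls: positive and negative controls per plate.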
# * hit, by the source's call; i = inactive; . = no result given.
SMILES,PHOSPHO1 block,RGS4 block,MrgX1 antagonist,MrgX1 PAM,RGS4 act,MrgX1 ag
CCCOc1ccc(Cc2nn3c(=O)/c(=C/c4ccco4)sc3nc2=O)cc1,-68.6,i,i,i,i,i
Cc1ccc(COc2ccsc2C(=O)O)cc1,60.9*,.,.,.,.,.
Cc1ccc(-c2nc(CSc3nc4ccccc4c(=O)n3C)cs2)cc1,-1.5,i,i,i,-7.02*,i
CN(C)CCC(O)(c1ccccc1)c1ccccc1,0.9,i,i,i,i,i
CC1=NOC(=O)/C1=C\c1ccc(-c2ccc(Cl)c(C(=O)O)c2)o1,13.2,i,.,.,i,.
CCc1ccc([C@@H]2CC=C(C(=O)O)[C@H](c3ccccc3F)N2S(=O)(=O)c2ccc(C)cc2)cc1,.,.,i,6.82*,.,i
C=CCn1c2ccccc2n2nc(C)c(=O)nc12,-3.2,i,i,i,i,i
O=C1N=C(c2ccccc2)S/C1=C\c1cccs1,95.4*,i,i,i,i,i
CCC(O)C1CCN(C(=O)c2ccc(OC3CCN(Cc4ccccn4)CC3)cc2)CC1 (stereo not drawn),70.1*,i,i,i,i,i
COc1ccc2cc(C(=O)N/N=C/c3sc4ccccc4c3O)ccc2c1,-4.6,i,i,i,i,i
Cc1nn(-c2ccccc2)c2nc(C(F)(F)F)[nH]c(=O)c12,-1.8,i,i,i,i,i
O=C(Nc1ccc(S(=O)(=O)N2CCCC2)cc1)c1ccc(CN2CCOCC2)cc1,38.2,i,i,i,i,i
O=C(NNC(=S)NC1CCCCC1)c1sc2ccccc2c1Cl,-18.5,i,i,i,i,i
O=C1CSC(=S)N1/N=C/c1ccc(O)c(O)c1O,74.5*,i,i,i,i,i
Cc1nc(N2CCN(c3ccccn3)CC2)c2c(C)c(C(=O)N3CCN(c4cccc(Cl)c4)CC3)sc2n1,40.0,i,i,i,-7.08*,i
COC(=O)CS(=O)(=O)c1nnc([C@H](Cc2ccccc2)NC(=O)OC(C)(C)C)o1,7.1,i,i,i,i,30*
CC(=O)N1c2ccccc2C(C)(C)C2CCC(C)CC21 (stereo not drawn),-26.0,i,i,i,i,i
C=C(C)CNC(=S)N/N=C/c1c(F)cccc1F,24.1,i,i,i,i,i
Nc1[nH]ncc1-c1ccccc1,-8.2,i,i,i,i,i
O=C(c1ccc(S(=O)(=O)N2CCOCC2)cc1)N1CCN(c2cccc(Cl)c2)CC1,-2.4,i,i,i,i,i
CC1CN(C(=O)C2CCCC2)C(C)CN1C(=O)C1CCCC1 (stereo not drawn),60.4*,i,i,i,i,i
O=C(Nc1ccc(N2CCOCC2)c(Cl)c1)c1cc2ccccc2o1,-11.6,i,i,i,-7.6*,i
O=C(CN1CCC(NC(=O)c2ccco2)CC1)Nc1ccccc1[N+](=O)[O-],40.4,i,i,i,i,i
COc1ccc(-c2oc(=O)n(C)c2-c2ccc(OC)cc2)cc1,60.8*,i,i,i,i,i
CCc1nn(CC(=O)NCCCN(C)Cc2ccccc2)c(=O)c2cc3sc(C)cc3n12,27.9,i,i,i,i,i
SMILES,PHOSPHO1 block,RGS4 block,MrgX1 antagonist,MrgX1 PAM,RGS4 act,MrgX1 ag
COC(=O)C1=NN(C(=O)c2cccc(Br)c2)C(O)(c2ccc(Cl)cc2)C1 (stereo not drawn),28.2,i,i,i,i,35.8*
Cc1[nH]c2ccccc2c1C(=O)CSc1ccc(Cl)cc1,32.2,i,i,i,i,i
Cc1ccc2nc3sc(C(=O)N4CCOCC4)c(N)c3cc2c1,85.6*,i,i,i,i,i
COc1cc(/C=C2\SC(=S)N(CCC(=O)Nc3cccc(O)c3)C2=O)cc(OC)c1OC,3.1,i,-4.62*,i,-8.07*,i
Cc1ccc2cc3c(N)c(C(=O)N4CCOCC4)sc3nc2c1,61.4*,i,i,i,i,i
Cc1ccc(S(=O)(=O)NC(C)C(=O)NC2CCCCCC2)cc1 (stereo not drawn),53.6,i,i,i,-7.24*,i
CC1CC(C)CN(CCCNC(=O)CN2C(=O)COc3ccc(S(=O)(=O)N4CCOCC4)cc32)C1 (stereo not drawn),14.4,i,i,i,i,i
O=C(CC1C(=O)NCCN1Cc1c(F)cccc1Cl)NCc1ccccc1 (stereo not drawn),10.2,i,i,i,i,i
CC(=O)Nc1ccc(S(=O)(=O)NC2=C(N3CCN(Cc4ccccc4)CC3)C(=O)c3ccccc3C2=O)cc1,64.4*,i,i,i,i,i
CC(=O)Nc1ccc(C(=S)NCC2(N(C)C)CCCCC2)cc1,4.2,i,i,i,i,i
O=C(CN1CCN(C(=O)C2COc3ccccc3O2)CC1)Nc1ccccc1 (stereo not drawn),1.0,i,i,i,i,i
CCC(C)Nc1nc2c(c(=O)[nH]c(=O)n2C)n1CCOc1ccccc1 (stereo not drawn),-4.7,i,i,i,i,i
CCOC(=O)C1(CCOc2ccccc2)CCN(Cc2ccc(OC)c(O)c2)CC1,19.0,i,i,i,i,i
Cc1ccc2nc(SCC(=O)N3CCC(Cc4ccccc4)CC3)nc(=O)n2c1,.,i,i,i,i,i
COCCCNC(=O)c1ccc(N2CCCC2)c(NS(=O)(=O)c2ccc(C)cc2)c1,63.7*,i,i,i,i,i
O=C(N/N=C/c1ccncc1)c1cc2ccccc2cc1O,61.0*,i,i,i,i,i
O=c1cc(N2CCCCC2)c(-c2ccccc2)nn1Cc1c(Cl)cccc1Cl,15.8,i,i,i,-7.06*,i
COc1cc(C(=O)Nc2cccc(C)c2C)c(Br)c(OC)c1OC,32.5,i,i,i,i,i
COc1ccc(-c2n[nH]c(=S)n2-c2ccc(C)cc2)cc1,6.5,i,i,i,i,i
O=C(CNS(=O)(=O)c1ccc([N+](=O)[O-])cc1)N/N=C\c1ccc(O)cc1,25.7,i,-6.05*,9.15*,i,i
Cc1sc2ccccc2[n+]1CC(=O)c1ccccc1,13.9,i,i,i,i,i
